This is an account of results in ChEMBL document CHEMBL4251647, “Synthesis, anticancer activity and mechanism of action of new thiazole derivatives” (Eur J Med Chem, 2018).

In series [1] the test system is K562. Description: Induction of DNA damage in human K562 cells at 17 uM after 48 hrs by propidium iodide staining based flow cytometry (reference value: 3.62 +/- 0.37%). It counts as functional. A general note: In flow cytometry, cells or beads pass a laser one at a time.
Series [2] has as its system K562. Description: Cell cycle arrest in human K562 cells assessed as accumulation at S-phase at 17 uM after 48 hrs by flow cytometry (reference value: 17.39 +/- 0.84%). The series is classed as functional. A digest of the protocol:
(§1)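 K562 cells seeded at 3 x 10^5 cells/mL in RPMI-1640 and exposed 48 h at 37 °C, 5% CO2. Cells were stained with propidium iodide (Guava cell cycle kit) and 5,000 events acquired by flow cytometry. Vehicle control was 0.1% DMSO. Two independent experiments, each in triplicate.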

Series [3] has as its system K562. Description: Induction of mitochondrial membrane potential depolarization in human K562 cells at 17 uM after 48 hrs by Rho-123 staining based flow cytometry (reference value: 12.24 +/- 0.61%). The series is classed as functional.
Series [4] deals with HEp-2. Description: Cytotoxicity against human Hep2 cells assessed as inhibition of cell viability at 25 ug/ml after 72 hrs by MTT assay relative to control. The series is classed as functional. To be noted: HEp-2, 72 h. A digest of the protocol:
(§2)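 Single-concentration MTT screen at 25 µg/mL for 72 h. Seeding was 3 x 10^5 cells/mL (HL-60, K562) or 1 x 10^5 cells/mL (adherent), with 24 h preincubation. MTT was added for the final 3 h, formazan dissolved in DMSO and absorbance read at 560 nm. Results are given as percent inhibition ± SD.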

The subject of series [5] is HL-60. Description: Cytotoxicity against human HL60 cells assessed as inhibition of cell viability at 25 ug/ml after 72 hrs by MTT assay relative to control. It counts as functional. To be noted: HL-60, 72 h. The method, boiled down:
as §2
On the technique in general: Tetrazolium dyes change colour on reduction, which living cells bring about.

Series [6] concerns K562. Description: Induction of mitochondrial membrane potential depolarization in human K562 cells at 34 uM after 48 hrs by Rho-123 staining based flow cytometry (reference value: 12.24 +/- 0.61%). The series is classed as functional.
The subject of series [7] is K562. Description: Cell cycle arrest in human K562 cells assessed as accumulation at S-phase at 34 uM after 48 hrs by flow cytometry (reference value: 17.39 +/- 0.84%). The series is classed as functional. A digest of the protocol: as §1
Series [8] concerns K562. Description: Cell cycle arrest in human K562 cells assessed as accumulation at G1-phase at 34 uM after 48 hrs by flow cytometry (reference value: 45.54 +/- 1.34%). The series is classed as functional. A digest of the protocol: as §1
Series [9] concerns K562. Description: Cytotoxicity against human K562 cells assessed as inhibition of cell viability at 25 ug/ml after 72 hrs by MTT assay relative to control. The series is classed as functional. To be noted: K562, 72 h. The method, boiled down: as §2
Series [10] has as its system HEp-2. Description: Cytotoxicity against human Hep2 cells assessed as inhibition of cell viability after 72 hrs by MTT assay. The series is classed as functional, cell-based. To be noted: HEp-2, 72 h. A digest of the protocol: (§3)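 MTT assay. Leukaemic lines were seeded at 3 x 10^5 cells/mL and adherent lines at 1 x 10^5 cells/mL, then preincubated 24 h. Compounds were added at 0.098–25.0 µg/mL for 72 h, with MTT for the last 3 h. Formazan was dissolved in DMSO and read at 560 nm. IC50 came from regression; triplicate, two independent experiments.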

The test system of series [11] is K562. Description: Cytotoxicity against human K562 cells assessed as inhibition of cell viability after 72 hrs by MTT assay. The series is classed as functional, cell-based. To be noted: K562, 72 h. A digest of the protocol: as §3
Series [12] concerns HT-29. Description: Cytotoxicity against human HT-29 cells assessed as inhibition of cell viability after 72 hrs by MTT assay. It counts as functional, cell-based. To be noted: HT-29, 72 h. The method, boiled down: as §3
The test system of series [13] is HT-29. Description: Cytotoxicity against human HT-29 cells assessed as inhibition of cell viability at 25 ug/ml after 72 hrs by MTT assay relative to control. It counts as functional. To be noted: HT-29, 72 h. The method, boiled down:
as §2

Series [14] has as its system HL-60. Description: Cytotoxicity against human HL60 cells assessed as inhibition of cell viability after 72 hrs by MTT assay. The series is classed as functional, cell-based. To be noted: HL-60, 72 h. The method, boiled down: as §3
The subject of a further series is PBMC. Description: Cytotoxicity against human PBMC cells assessed as inhibition of cell viability after 72 hrs by alamar blue assay. The series is classed as cell-based. A digest of the protocol:
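PBMC from healthy donors were grown in RPMI-1640 with 20% FBS and 2% phytohaemagglutinin, then plated at 10^6 cells/mL. After 24 h, compounds (0.048–25 µg/mL, in DMSO) were added for 72 h. Resazurin was added for the final 24 h and absorbance read at 570 and 595 nm as percent of control.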

The test system of series [15] is NCI-H292. Description: Cytotoxicity against human NCI-H292 cells assessed as inhibition of cell viability after 72 hrs by MTT assay. The series is classed as functional, cell-based. To be noted: NCI-H292, 72 h. A digest of the protocol: as §3
Series [16] relates to K562. Description: Cell cycle arrest in human K562 cells assessed as accumulation at G2/M-phase at 17 uM after 48 hrs by flow cytometry (reference value: 35.97 +/- 1.94%). It counts as functional. A digest of the protocol: as §1
Series [17] deals with K562. Description: Cell cycle arrest in human K562 cells assessed as accumulation at G1-phase at 17 uM after 48 hrs by flow cytometry (reference value: 45.54 +/- 1.34%). It counts as functional. The method, boiled down: as §1
In series [18] the test system is K562. Description: Cytotoxicity against human K562 cells assessed as inhibition of cell viability after 48 hrs by MTT assay. The series is classed as functional, cell-based. To be noted: K562, 48 h. A digest of the protocol: (§4)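 K562 cells (3 x 10^5 cells/mL, RPMI-1640 with 10% FBS) were treated with serial dilutions for 24 or 48 h. Viability was read by MTT (absorbance at 560 nm after DMSO solubilisation), and IC50 was obtained by regression.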

Series [19] has as its system K562. Description: Cytotoxicity against human K562 cells assessed as inhibition of cell viability by MTT assay. The series is classed as functional, cell-based. To be noted: TDE = time-dependent effect.
In series [20] the test system is K562. Description: Induction of DNA damage in human K562 cells at 34 uM after 48 hrs by propidium iodide staining based flow cytometry (reference value: 3.62 +/- 0.37%). The series is classed as functional.
The next series deals with Erythrocyte. Description: Hemolytic activity in human erythrocytes after 1 hr by spectrophotometric method. It counts as ADME, cell-based. The method, boiled down:
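Human erythrocytes as a 2% suspension in 0.85% NaCl with 10 mM CaCl2 were exposed to 0.78–250 µg/mL for 1 h at room temperature. After centrifugation, released haemoglobin in the supernatant was read at 540 nm. Triton X-100 (1%) served as positive control; EC50 is the concentration giving 50% haemolysis.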

Series [21] concerns K562. Description: Cytotoxicity against human K562 cells assessed as inhibition of cell viability after 24 hrs by MTT assay. The series is classed as functional, cell-based. To be noted: K562, 24 h. The method, boiled down: as §4
Series [22] concerns K562. Description: Cell cycle arrest in human K562 cells assessed as accumulation at G2/M-phase at 34 uM after 48 hrs by flow cytometry (reference value: 35.97 +/- 1.94%). It counts as functional. The method, boiled down: as §1
Series [23] has as its system NCI-H292. Description: Cytotoxicity against human NCI-H292 cells assessed as inhibition of cell viability at 25 ug/ml after 72 hrs by MTT assay relative to control. To be noted: NCI-H292, 72 h. The series is classed as functional. A digest of the protocol: as §2
The nature of series [24]: Selectivity index, ratio of IC50 for human PBMC to IC50 for human K562 cells. It counts as toxicity. To be noted: human PBMC and human K562 cells, read-out: Ratio IC50. A digest of the protocol:
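Ratio of IC50 in PBMC (Alamar blue, 72 h) to IC50 in K562 cells (MTT, 72 h), calculated as SI = IC50(PBMC)/IC50(K562).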

The subject of series [25] is K562. Description: Induction of mitochondrial membrane potential depolarization in human K562 cells at 0.5 uM after 48 hrs by Rho-123 staining based flow cytometry (reference value: 12.24 +/- 0.61%). It counts as functional.
Series [26] has as its system K562. Description: Induction of DNA damage in human K562 cells at 0.5 uM after 48 hrs by propidium iodide staining based flow cytometry (reference value: 3.62 +/- 0.37%). It counts as functional.
For series [27], the system named is K562. Description: Cell cycle arrest in human K562 cells assessed as accumulation at G1-phase at 0.2 uM after 48 hrs by flow cytometry (reference value: 45.54 +/- 1.34%). It counts as functional. A digest of the protocol:
as §1

The test system of series [28] is K562. Description: Cell cycle arrest in human K562 cells assessed as accumulation at G2/M-phase at 0.2 uM after 48 hrs by flow cytometry (reference value: 35.97 +/- 1.94%). It counts as functional. A digest of the protocol:
as §1

The subject of series [29] is K562. Description: Cell cycle arrest in human K562 cells assessed as accumulation at S-phase at 0.2 uM after 48 hrs by flow cytometry (reference value: 17.39 +/- 0.84%). The series is classed as functional. A digest of the protocol: as §1

The term inhibition denotes how much of the control response was suppressed. By IC50 is commonly meant the concentration at which inhibition is half-maximal. A word on the EC50: it is the concentration that produces a half-maximal response.

For `FC(F)(F)c1ccc(/C=N/Nc2nc(-c3ccc(Cl)cc3Cl)cs2)cc1`, the Activity with K562 [1] amounted to 19.74%; with K562 [2], 7.23%; in the series with K562 [3], 25.05%; in the series on K562 [6], 37.12%; in the series with K562 [7] it was 6.72%; in the series on K562 [8], 82.74%. The Activity is 7.51% with K562 [16]; 85.25% in the series with K562 [17]; “Tde” in the series on K562 [19]; 22.43% in the series on K562 [20]; 11.47% in the series on K562 [22]. Also, the inhibition at 25 µg/mL in the series with HEp-2 [4] was determined as 96.7%; in the series with HL-60 [5], 91.1%; with K562 [9] it was 88.9%; in the series on HT-29 [13], 79.5%; with NCI-H292 [23], 96.5%. Besides, the IC50 in the series on HEp-2 [10] turned out to be 7.65 µM; in the series with K562 [11], 5.48 µM; in the series with HT-29 [12], 11.2 µM; in the series with HL-60 [14], 17.8 µM; with PBMC, 43 µM; in the series on NCI-H292 [15] it was 10.4 µM. In addition, the IC50 is 17.8 µM in the series on K562 [18] and above 60.1 µM with K562 [21]. For the same compound, the EC50 with Erythrocyte is above 250 µg/mL. In series [24], the selectivity ratio is 7.85.
Regarding `N=C(S)N/N=C/c1ccc(C(F)(F)F)cc1`, the inhibition at 25 µg/mL in the series on HEp-2 [4] came to 91.8%; in the series with HL-60 [5] it was 95.3%; in the series with K562 [9], 87.2%; in the series with HT-29 [13], 85.4%; in the series with NCI-H292 [23], 89.5%. Further, the IC50 in the series on HEp-2 [10] is 6.27 µM; in the series with K562 [11], 6.42 µM; in the series with HT-29 [12] it was 9.02 µM; with HL-60 [14], 12.7 µM; in the series on PBMC it was 80.2 µM; in the series with NCI-H292 [15], 10.8 µM. Also, the IC50 with K562 [18] is 34 µM; in the series on K562 [21] it was above 101 µM. For the same compound, the Activity result with K562 [19] was “Tde”. This compound also came in with an EC50 with Erythrocyte above 250 µg/mL. Further, the selectivity ratio in series [24] amounted to 12.5.
On to `COc1cccc2c1C(=O)c1c(O)c3c(c(O)c1C2=O)C[C@@](O)(C(=O)CO)C[C@@H]3O[C@H]1C[C@H](N)[C@H](O)[C@H](C)O1` [DOXORUBICIN], for which the Activity in the series with K562 [25] came to 23.6%; in the series on K562 [26], 19.69%; in the series on K562 [27], 9.53%; in the series with K562 [28], 81.29%; in the series with K562 [29] it was 10.67%. The IC50 in the series with HEp-2 [10] amounted to 1.21 µM; in the series with K562 [11], 1.38 µM; in the series on HT-29 [12] it was 0.69 µM; in the series with HL-60 [14] it was 0.19 µM; with PBMC, 0.38 µM; with NCI-H292 [15], 0.19 µM.
